ChEMBL document CHEMBL4024748, “Development of Potent Type I Protein Arginine Methyltransferase (PRMT) Inhibitors of Leukemia Cell Proliferation” (J Med Chem, 2017)
Blank lines part the entries; values can stand above or below the compound they belong to. Active and inactive are the calls of the source. The rule behind the calls is not given here.

Columns and labels:
[1] = target: Protein arginine N-methyltransferase 1 (Rattus norvegicus, UniProt Q63009); experiment: Inhibition of rat His-tagged PRMT1 (11 to 353 residues) expressed in Escherichia coli BL21(DE3) using biotinylated H4 peptide (1 to 21 residues) as substrate preincubated for 15 mins followed by substrate addition measured after 60 mins in presence of [3H]SAM by microbeta counting method
Sequence of Protein arginine N-methyltransferase 1 (Q63009 whole entry, the tested form may be a part): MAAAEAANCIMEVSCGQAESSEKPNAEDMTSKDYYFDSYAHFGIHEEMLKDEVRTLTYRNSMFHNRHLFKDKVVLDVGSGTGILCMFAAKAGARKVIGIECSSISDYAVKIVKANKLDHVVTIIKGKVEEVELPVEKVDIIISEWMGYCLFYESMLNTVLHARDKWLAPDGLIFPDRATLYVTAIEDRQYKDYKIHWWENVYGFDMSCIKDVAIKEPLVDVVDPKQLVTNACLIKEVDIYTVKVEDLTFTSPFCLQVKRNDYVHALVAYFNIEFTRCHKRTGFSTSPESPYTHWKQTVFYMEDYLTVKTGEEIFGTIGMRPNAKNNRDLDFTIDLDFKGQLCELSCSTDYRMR
Procedure, shortened: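 Radiometric assay in modified Tris buffer. His6-rPRMT1(11–353) preincubated with compound 15 min at RT, then substrate and [3H]-SAM added. Reaction 60 min at RT, stopped with cold stop solution, transferred to Flashplate for 60 min, washed with water/0.1% Tween-20, counted on Microbeta. IC50 from curve fit.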

[2] = system: MV4-11; experiment: Cytotoxicity against human MV4-11 cells assessed as decrease in cell viability at 6.25 to 12.5 uM after 96 hrs by Cell-Titer Glo assay; type: functional, cell-based
Procedure, shortened: (§1)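 Cells kept at 37°C, 5% CO2, exposed to compound or DMSO control for 96 h. Viability read by CellTiter-Glo luminescence after 2 min shaking to lyse and 10 min at room temperature. Triplicate wells, normalised to control cells. For long-term growth, log-phase seeding densities; cells counted and replated to the starting density with fresh compound on days 4 and 8.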

[3] = target: Protein arginine N-methyltransferase 1 (Homo sapiens) (UniProt Q99873); experiment: Inhibition of PRMT1 in human MV411 cells assessed as reduction in arginine methylation after 48 hrs by Western blot analysis; type: cell-based
Sequence of Protein arginine N-methyltransferase 1 (Homo sapiens) (Q99873 whole entry, looked up): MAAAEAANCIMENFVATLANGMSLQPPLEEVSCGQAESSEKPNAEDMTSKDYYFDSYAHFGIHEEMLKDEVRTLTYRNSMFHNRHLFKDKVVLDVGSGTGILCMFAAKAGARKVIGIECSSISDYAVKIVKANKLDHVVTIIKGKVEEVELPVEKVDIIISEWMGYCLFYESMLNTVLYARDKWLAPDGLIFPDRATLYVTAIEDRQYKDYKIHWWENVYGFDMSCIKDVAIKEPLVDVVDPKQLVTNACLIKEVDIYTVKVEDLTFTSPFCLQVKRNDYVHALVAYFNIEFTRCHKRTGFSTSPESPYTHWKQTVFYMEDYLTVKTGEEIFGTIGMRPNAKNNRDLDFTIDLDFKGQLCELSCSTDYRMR
Procedure, shortened: (§2)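 MV4-11 cells treated with compound for 48 h. ADMA, SDMA and H4R3me2a read by western blot. Blots blocked in 5% nonfat milk in PBST, primary antibodies overnight at 4°C, HRP anti-rabbit secondary at 1:10000 for 1 h.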

[4] = system: MV4-11; experiment: Cell cycle arrest in human MV4-11 cells assessed as accumulation at G1 phase at 1.67 to 15 uM after 72 hrs by propidium iodide staining-based flow cytometry; type: functional
Procedure, shortened: (§3)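 MV4-11 cells in 6-well plates with compound or DMSO control, harvested at 72 h. Fixed overnight in 70% ethanol at 4°C, washed with PBS, stained 30 min at room temperature with propidium iodide/RNase buffer, analysed by flow cytometry. Mean ± SD of three replicates.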

[5] = system: MV4-11; experiment: Induction of apoptosis in human MV4-11 cells up to 15 uM after 96 hrs by annexin V-FITC/propidium iodide staining-based flow cytometric method; type: functional, cell-based
Procedure, shortened: (§4)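 MV4-11 cells in 6-well plates with compound or DMSO control, harvested at 96 h. Stained with an Annexin V-FITC apoptosis detection kit and analysed by flow cytometry. Mean ± SD of three replicates.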

[6] = system: MV4-11; experiment: Downregulation of HOXA9 mRNA levels in human MV4-11 cells up to 15 uM by qRT-PCR analysis; type: functional, cell-based
Procedure, shortened: (§5)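 MV4-11 cells treated with compound. mRNA measured by SYBR Green qRT-PCR with B2M as internal control. Fold change from ΔΔCt. Samples run in triplicate, mean ± SD.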

[7] = system: MV4-11; experiment: Downregulation of HOXA10 mRNA levels in human MV4-11 cells up to 15 uM by qRT-PCR analysis; type: functional, cell-based; procedure, shortened: as §5
[8] = system: MV4-11; experiment: Downregulation of MEIS1 mRNA levels in human MV4-11 cells up to 15 uM by qRT-PCR analysis; type: functional, cell-based; procedure, shortened: as §5
[9] = target: Protein arginine N-methyltransferase 1 (Rattus norvegicus) (UniProt Q63009); experiment: Inhibition of rat His-tagged PRMT1 (11 to 353 residues) expressed in Escherichia coli BL21(DE3) at 100 uM using biotinylated H4 peptide (1 to 21 residues) as substrate by TR-FRET assay
Sequence of Protein arginine N-methyltransferase 1 (Rattus norvegicus) (Q63009 whole entry, looked up, the tested form may be a part): as the sequence (Q63009 whole entry, the tested form may be a part) above
Procedure, shortened: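 Single-point screen at 100 µM. His6-rPRMT1(11–353) expressed in E. coli BL21(DE3) and purified by Ni affinity then gel filtration. Biotinylated H4(1–21) methylated, then product detected with Eu-labelled anti-H4R3me2a antibody plus ULight-streptavidin by TR-FRET. Percent inhibition read.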

[10] = target: Protein arginine N-methyltransferase 1 (Rattus norvegicus) (UniProt Q63009); experiment: Binding affinity to rat His-tagged PRMT1 (11 to 353 residues) expressed in Escherichia coli BL21(DE3) at 200 uM by 1D 1H CPMG-NMR spectroscopic method
Procedure, shortened: (§6)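 Rat PRMT1 (11–353), N-His6, expressed in E. coli BL21(DE3) with 0.4 mM IPTG at 16°C. Purified by Ni affinity and Superdex200. NMR used 5 µM PRMT1 in phosphate buffer pH 7.4 (20 mM NaH2PO4, 20 mM Na2HPO4, 100 mM NaCl) in D2O. Ligand at 200 µM in 5% DMSO-d6. CPMG run with 5, 2 and 1 µM PRMT1, plus STD.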

[11] = target: Protein arginine N-methyltransferase 1 (Rattus norvegicus) (UniProt Q63009); experiment: Binding affinity to rat His-tagged PRMT1 (11 to 353 residues) expressed in Escherichia coli BL21(DE3) at 200 uM by STD-NMR spectroscopic method; procedure, shortened: as §6
[12] = system: KOPN-8; experiment: Cytotoxicity against human KOPN8 cells assessed as decrease in cell viability after 96 hrs by Cell-Titer Glo assay; type: functional, cell-based; procedure, shortened: as §1
[13] = system: KMS-11; experiment: Cytotoxicity against human KMS11 cells assessed as decrease in cell viability after 96 hrs by Cell-Titer Glo assay; type: functional, cell-based; procedure, shortened: as §1
[14] = system: THP-1; experiment: Cytotoxicity against human THP1 cells assessed as decrease in cell viability after 96 hrs by Cell-Titer Glo assay; type: functional, cell-based; procedure, shortened: as §1
[15] = system: RS4-11; experiment: Cytotoxicity against human RS4:11 cells assessed as decrease in cell viability after 96 hrs by Cell-Titer Glo assay; type: functional, cell-based; procedure, shortened: as §1
[16] = system: RCH-ACV; experiment: Cytotoxicity against human RCH-ACV cells assessed as decrease in cell viability after 96 hrs by Cell-Titer Glo assay; type: functional, cell-based; procedure, shortened: as §1
[17] = system: REH; experiment: Cytotoxicity against human REH cells assessed as decrease in cell viability after 96 hrs by Cell-Titer Glo assay; type: functional, cell-based; procedure, shortened: as §1
[18] = system: U-937; experiment: Cytotoxicity against human U937 cells assessed as decrease in cell viability after 96 hrs by Cell-Titer Glo assay; type: functional, cell-based; procedure, shortened: as §1
[19] = system: MRC5; experiment: Cytotoxicity against human MRC5 cells assessed as decrease in cell viability at 6.25 to 25 uM after 96 hrs by Cell-Titer Glo assay; type: cell-based; details: mrc5, 96 h
Procedure, shortened: (§7)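 Normal HUV-EC-C, MRC-5 and RCTEC cells at 37°C, 5% CO2, given compound or DMSO control for 96 h. Viability by CellTiter-Glo luminescence after 2 min shaking and 10 min at room temperature. Triplicate wells, normalised to control cells.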

[20] = Cytotoxicity against human RCTEC cells assessed as decrease in cell viability at 6.25 to 25 uM after 96 hrs by Cell-Titer Glo assay; type: cell-based; procedure, shortened: as §7
[21] = Cytotoxicity against human HUV-EC-C cells assessed as decrease in cell viability at 6.25 to 25 uM after 96 hrs by Cell-Titer Glo assay; type: cell-based; procedure, shortened: as §7
[22] = system: MV4-11; experiment: Antiproliferative activity against human MV4-11 cells assessed as decrease in cell viability at 0.1 to 1000 uM by Cell-Titer Glo assay; type: functional, cell-based; details: TDE = time-dependent effect; procedure, shortened: as §1
[23] = system: MV4-11; experiment: Antiproliferative activity against human MV4-11 cells assessed as decrease in cell viability measured at day 12 by Cell-Titer Glo assay; type: functional, cell-based; details: MV4-11, 288 h; procedure, shortened: as §1
[24] = target: Protein arginine N-methyltransferase 1 (Homo sapiens) (UniProt Q99873); experiment: Inhibition of PRMT1 in human MV411 cells assessed as reduction in ADMA levels after 48 hrs by Western blot analysis; type: cell-based; procedure, shortened: as §2
[25] = target: Protein arginine N-methyltransferase 1 (Homo sapiens) (UniProt Q99873); experiment: Inhibition of PRMT1 in human MV411 cells assessed as increase in SDMA levels after 48 hrs by Western blot analysis; type: cell-based; procedure, shortened: as §2
[26] = system: MV4-11; experiment: Cell cycle arrest in human MV4-11 cells assessed as accumulation at G1 phase after 72 hrs by propidium iodide staining-based flow cytometry; type: functional; procedure, shortened: as §3
[27] = system: MV4-11; experiment: Induction of apoptosis in human MV4-11 cells after 96 hrs by annexin V-FITC/propidium iodide staining-based flow cytometric method; type: functional, cell-based; procedure, shortened: as §4
[28] = system: MV4-11; experiment: Downregulation of HOXA9 mRNA levels in human MV4-11 cells by qRT-PCR analysis; type: functional, cell-based; procedure, shortened: as §5
[29] = system: MV4-11; experiment: Downregulation of HOXA10 mRNA levels in human MV4-11 cells by qRT-PCR analysis; type: functional, cell-based; procedure, shortened: as §5
[30] = system: MV4-11; experiment: Downregulation of MEIS1 mRNA levels in human MV4-11 cells by qRT-PCR analysis; type: functional, cell-based; procedure, shortened: as §5
[31] = system: MV4-11; experiment: Upregulation of MNDA mRNA levels in human MV4-11 cells by qRT-PCR analysis; type: functional, cell-based
Procedure, shortened: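 Treated MV4-11 cells analysed by SYBR Green qRT-PCR, with B2M as internal control. Fold change calculated by the ΔΔCt method. Samples run in triplicate and reported as mean ± SD.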

[32] = target: Protein arginine N-methyltransferase 1 (Homo sapiens) (UniProt Q99873); experiment: Inhibition of PRMT1 in human MV411 cells assessed as reduction in H4R3me2a levels after 48 hrs by Western blot analysis; type: cell-based; procedure, shortened: as §2

SMILES: CN(C)CCNCc1ccccc1Sc1ccccc1
IC50 [1]: > 50 µM
Activity [2]: inactive
inhibition [3]: inactive
Activity [4]: inactive
Activity [5]: inactive
Activity [6]: inactive
Activity [7]: inactive
Activity [8]: inactive

SMILES: CN(C)CCNC(=O)c1ccccc1Sc1ccccc1
IC50 [1]: > 50 µM

SMILES: CN(C)CCNC(=O)c1ccccc1Sc1cccc2ccccc12
IC50 [1]: > 200 µM

SMILES: CCOC(=O)c1c2c3ccccc3c3ccccc3c2cc2[n+]1CCc1ccccc1-2
IC50 [1]: 53 µM
inhibition [9]: > 80%

SMILES: COc1ccc(N(C(=O)C2CCCCC2)S(=O)(=O)c2ccccc2)cc1
inhibition [9]: > 80%

SMILES: CCCNCc1cc(Br)cc(Br)c1OC
inhibition [9]: > 80%

SMILES: C=CCOc1ccc(CNCCc2ccc(S(N)(=O)=O)cc2)cc1
IC50 [1]: 85 µM
inhibition [9]: > 80%

SMILES: c1ccc(COc2cccc(CNCC3CCNCC3)c2)cc1
IC50 [1]: 147 µM
inhibition [9]: > 80%

SMILES: CN(C)CCNC(=O)c1ccccc1Sc1ccccc1F
IC50 [1]: > 200 µM

SMILES: CN(C)CCNC(=O)c1ccccc1Sc1ccccc1Cl
IC50 [1]: > 50 µM

Further lines, with some results ahead:

IC50 [1]: 0.39 µM
SMILES: CN(C)CCN(C)Cc1ccccc1Sc1ccccc1Cl

IC50 [1]: 3 µM
inhibition [9]: > 80%
Activity [10]: Active
Activity [11]: Active
SMILES: CN(C)CCN(C)Cc1ccccc1Sc1cccc2ccccc12

IC50 [1]: 34 µM
SMILES: CN(C)CCNCc1ccccc1Sc1cccc2ccccc12

IC50 [1]: 54 µM
SMILES: CN(C)CCNCc1ccccc1Sc1ccccc1Cl

IC50 [1]: 0.006 µM
Activity [10]: Active
Activity [11]: Active
IC50 [23]: 1.08 µM
inhibition [24]: Dose-dependent effect
inhibition [25]: Dose-dependent effect
inhibition [32]: Dose-dependent effect
SMILES: CNCCN(C)Cc1ccccc1Sc1ccccc1Cl
Activity [12]: Dose-dependent effect
Activity [13]: Dose-dependent effect
Activity [14]: Dose-dependent effect
Activity [15]: Dose-dependent effect
Activity [16]: Dose-dependent effect
Activity [17]: Dose-dependent effect
Activity [18]: Dose-dependent effect
Activity [2]: Active
Activity [19]: Non-Toxic
Activity [20]: Non-Toxic
Activity [21]: Non-Toxic
Activity [22]: Tde
Activity [26]: Dose-dependent effect
Activity [27]: Dose-dependent effect
Activity [28]: Dose-dependent effect
Activity [29]: Dose-dependent effect
Activity [30]: Dose-dependent effect
Activity [31]: Active

IC50 [1]: 0.71 µM
SMILES: CN(C)CCN(C)Cc1ccccc1Sc1ccccc1F

IC50 [1]: 3.6 µM
SMILES: CN(C)CCN(C)Cc1ccccc1Sc1ccccc1

IC50 [1]: 45 µM
SMILES: CN(C)CCNCc1ccccc1Sc1ccccc1F

IC50 [1]: 49 µM
inhibition [9]: > 80%
SMILES: Cc1ccc(-c2cc(CC(=O)c3c(O)cc(O)cc3O)n[nH]2)cc1
